TRPC6 inh – mouse TRPC6 channel inhibitors, primary screen, cell-based, HEK293, membrane potential dye; B-score at 10 µM; 310,000 compounds, 1.1% hits; AID 2553, 2010; ACh-evoked depolarization; stronger effect = lower value; Short transient receptor potential channel 6 (Mus musculus), Q61143;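 active means B-score under library mean minus 3 SD, initial fluorescence not abnormally high, positive integrated signal ratio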;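 further: B-score derived from integrated fluorescence ratio over the kinetic read; more negative B-score means stronger inhibition of depolarization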
Target sequence (Q61143 whole entry, looked up): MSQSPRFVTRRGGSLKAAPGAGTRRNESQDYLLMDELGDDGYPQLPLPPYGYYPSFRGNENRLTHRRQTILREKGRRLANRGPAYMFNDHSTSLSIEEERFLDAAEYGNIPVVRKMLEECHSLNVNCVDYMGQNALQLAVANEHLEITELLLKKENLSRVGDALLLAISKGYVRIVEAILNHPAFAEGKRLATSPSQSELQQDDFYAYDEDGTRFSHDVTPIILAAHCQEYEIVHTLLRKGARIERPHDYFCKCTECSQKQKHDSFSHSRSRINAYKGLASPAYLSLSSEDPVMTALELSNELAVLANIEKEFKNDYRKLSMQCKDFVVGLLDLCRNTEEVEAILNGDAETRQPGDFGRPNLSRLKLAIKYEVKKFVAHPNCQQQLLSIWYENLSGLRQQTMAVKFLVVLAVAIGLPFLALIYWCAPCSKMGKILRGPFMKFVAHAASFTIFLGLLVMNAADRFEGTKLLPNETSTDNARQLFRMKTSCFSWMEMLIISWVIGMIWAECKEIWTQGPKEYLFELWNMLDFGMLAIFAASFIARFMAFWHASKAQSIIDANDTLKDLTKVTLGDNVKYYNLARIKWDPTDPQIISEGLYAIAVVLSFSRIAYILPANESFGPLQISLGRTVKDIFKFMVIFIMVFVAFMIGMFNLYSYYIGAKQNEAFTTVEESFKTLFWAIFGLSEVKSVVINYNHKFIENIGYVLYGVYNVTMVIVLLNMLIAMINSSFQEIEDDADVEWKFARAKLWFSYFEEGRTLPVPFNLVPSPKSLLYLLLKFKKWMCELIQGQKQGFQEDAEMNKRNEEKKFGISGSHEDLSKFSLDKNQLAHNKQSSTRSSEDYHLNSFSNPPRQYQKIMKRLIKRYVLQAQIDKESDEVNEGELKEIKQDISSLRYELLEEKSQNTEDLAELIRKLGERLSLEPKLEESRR
TRPC6 activator – mouse TRPC6 channel activators, primary screen, cell-based, HEK293, membrane potential dye | HEK293-TRPC6 membrane potential dye fluorescence; stronger effect = higher value | B-score at 10 µM | 310,000 compounds, 0.13% hits | AID 2550, 2010;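 active means B-score of the integrated fluorescence ratio above library mean plus 3 SD, and starting fluorescence ratio within library mean plus 5 SD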;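 further: higher score means more depolarization so channel activation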
TRPC4 block – inhibitors of mouse TRPC4 channel, primary screen, Fluo4 calcium, HEK293 TRPC4beta/mu-opioid cells; Short transient receptor potential channel 4 (Mus musculus), Q9QUQ5; DAMGO-evoked Fluo4 calcium flux; stronger effect = lower value; B-score at 10 µM; 300,000 compounds, 0.39% hits; AID 2247, 2010;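 active means B-score over 3 SD under the library average, no early fluorescence shift, positive overall ratio signal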
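test system = HEK293 cells with stable TRPC4beta plus mu-opioid receptor expression | detection = Fluo4 Ca2+ flux fluorescence | read-out = integrated fluorescence ratio relative to baseline, converted to per-well B score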
TRPC4 act – activators of mouse TRPC4 channel, primary screen, Fluo4 calcium, HEK293 TRPC4beta/mu-opioid cells. 310,000 compounds, 0.49% hits. AID 2237, 2010. Short transient receptor potential channel 4 (Mus musculus), Q9QUQ5. Fluo4 calcium fluorescence; stronger effect = higher value. B-score at 10 µM;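 active means B-score above 5 SD of library B-scores, and initial fluorescence ratio not above library mean plus 5 SD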;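 further: positive B-score marks a calcium rise read as TRPC4 activation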
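Test system: HEK293 cells stably co-expressing mouse TRPC4beta and mu-opioid receptor | Schedule: Fluo4 dye loading 45 min at room temperature, 110 s recording | Measured by: Kinetic Fluo4 calcium fluorescence, 5 s baseline at 1 Hz | Evaluation: B score of integrated ratio | Controls: Buffer (low) and maximal DAMGO (high)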
TRPC4 PAM – positive allosteric modulators of TRPC4, primary screen, cell-based, mouse TRPC4beta, HEK293 mu-opioid, Fluo-4 calcium; B-score at 10 µM; Short transient receptor potential channel 4 (Mus musculus), Q9QUQ5; 310,000 compounds, 0.42% hits; AID 2227, 2009; DAMGO EC20, Fluo-4 Ca2+ flux; stronger effect = higher value;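 active means B-score of calcium response area above 5 SD of library B-scores, with initial fluorescence ratio within 5 SD of library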;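 further: B-score of integrated fluorescence ratio over time as area under calcium response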
Kir21 block – inhibitors of mouse Kir2.1 inward-rectifier potassium channel. Inward rectifier potassium channel 2 (Mus musculus), P35561. HEK293-Kir2.1, FluxOR thallium flux fluorescence; stronger effect = lower value. B-score at 10 µM. 310,000 compounds, 0.85% hits. AID 1672, 2009;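 active means fluorescence ratio B-score at or below minus 3 SD of library scores, with starting-brightness B-score within 2 SD, cut at about -4.2 in these data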;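 further: channel flux triggered by added potassium and thallium sulfate stimulus; B-score of peak minus minimum fluorescence over baseline after thallium stimulus; more negative B-score means stronger Kir2.1 block with less thallium influx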
TRPC4 sel inh 2 – second check of whether TRPC6 inhibitors also affect mouse TRPC4; shares compounds with TRPC6 inh; AID 2776; inhibition, % at 10 µM; 920 compounds, 42% hits; HEK293 TRPC4/MOR, membrane potential dye fluorescence; channel activated by saturating DAMGO dose;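 active means compounds whose fluorescence signal differed from control wells by over 3 SD, either direction, in both duplicate plates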
TRPC4 spec – mouse TRPC4 modulation by TRPC6 hits, confirmation, selectivity assay for TRPC6 inhibitor project, cell-based, HEK293 TRPC4/mu-opioid, membrane potential dye | shares compounds with TRPC6 inh | 920 compounds, 61% hits | activity change, negative = inhibition, % at 10 µM | membrane potential fluorescence | AID 2777, 2010;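 active means rise or fall in signal beyond 3 SD of buffer-only wells in both replicate plates, either sign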;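 further: integrated kinetic ratio of fluorescence range over baseline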
HEK293 MPD ctr 2-1 – nonspecific membrane potential effects, parental HEK293, confirmation, counter-screen for TRPC6 inhibitor project, cell-based, second counter screen; shares compounds with TRPC6 inh; parental HEK293 membrane potential dye fluorescence; maximal acetylcholine challenge after compound addition; signal change vs control, % at 10 µM; 920 compounds, 31% hits;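 active means membrane potential signal moving either way by over 3 SD of the maximum-effect control, in both duplicate plates, meaning non-specific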
HEK293 MPD ctr-1 – membrane potential modulation in parental HEK293, confirmation, counter-screen for TRPC6 inhibitor project, cell-based | shares compounds with TRPC6 inh | parental HEK293 membrane potential dye fluorescence | membrane potential signal change, % at 10 µM | 920 compounds, 60% hits;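 active means membrane potential signal shifting up or down by more than 3 SD of buffer-only wells, on both duplicate plates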
HEK293 MPD ctr-2 – parental HEK293 membrane potential modulation, confirmation, counter-screen for TRPC6 modulator project, cell-based; shares compounds with TRPC6 inh; membrane potential dye fluorescence; membrane potential signal change, % at 10 µM; 2,400 compounds, 51% hits; AID 488924, 2010;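 active means membrane potential signal moves up or down beyond 5 SD from buffer-only wells, on both duplicate plates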
HEK293 MPD ctr 2-2 – parental HEK293 nonspecific activity of TRPC6 modulators, second screen | shares compounds with TRPC6 inh | membrane potential dye fluorescence; after compound, maximal acetylcholine stimulation | inhibition, % at 10 µM | 2,400 compounds, 14% hits | AID 488926;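 active means membrane potential signal drops by more than 5 SD from the mean control signal, in both duplicate plates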;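 further: plate controls were acetylcholine ECmax control wells for no effect and buffer only wells for full effect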
TRPC4/MOR mod – TRPC4 modulation by TRPC6 hit compounds, confirmation, selectivity assay for TRPC6 modulator project, cell-based, HEK293 TRPC4/mu-opioid, membrane potential dye, mouse; AID 488927, 2010; shares compounds with TRPC6 inh; membrane potential fluorescence; percent change from control (negative = decrease, positive = increase), % at 10 µM; 2,400 compounds, 69% hits;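 active means membrane potential signal moved up or down beyond 5 SD of buffer control wells, in both duplicate plates, actives on both sides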;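 further: plate controls were assay buffer wells for no effect and DAMGO maximal-effect wells for full effect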
TRPC4 ctr inh 2 – mouse TRPC4 off-target activity of TRPC6 modulators, second screen. shares compounds with TRPC6 inh. HEK293 TRPC4/mu-opioid, membrane potential dye fluorescence; stimulated with maximal-effect DAMGO. inhibition, % at 10 µM. 2,400 compounds, 55% hits;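 active means drop in membrane potential signal beyond 5 SD of the control wells in both duplicate plates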;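 further: TRPC4 counter screen for TRPC6 hits run under conditions tuned for TRPC6 not TRPC4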
TRPC6 inh conf – mouse TRPC6 channel inhibitors, confirmation, HEK293 cells, membrane potential dye, duplicate; ACh-evoked depolarization; shares compounds with TRPC6 inh; inhibition, % at 10 µM; 3,300 compounds, 43% hits;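 active means fluorescence ratio falls more than 5 SD below the full-stimulation control mean, in both duplicate runs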;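 further: integrated fluorescence ratio of peak minus minimum over baseline after agonist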
TRPC6 act conf – mouse TRPC6 channel activators, confirmation, HEK293 cells, membrane potential dye, duplicate | shares compounds with TRPC6 inh | HEK293-TRPC6 membrane potential dye fluorescence, FDSS | activation, % at 10 µM | 2,800 compounds, 11% hits | AID 488961, 2010;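 active means ratio signal rise beyond 5 SD above unstimulated control wells' mean, seen in both duplicate runs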;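 further: plate controls were buffer EC0 wells for no effect and acetylcholine ECmax response for full effect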
* hit, by the source's call; i = inactive; . = no result given. An excerpt weighted towards active compounds, which were near 2.9% of everything screened.

SMILES	TRPC6 inh	TRPC6 activator	TRPC4 block	TRPC4 act	TRPC4 PAM	Kir21 block	HEK293 MPD ctr-2	HEK293 MPD ctr 2-2	TRPC4/MOR mod	TRPC4 ctr inh 2	TRPC6 inh conf	TRPC6 act conf	others
COc1cccc(NC(=O)C2CCC(CNS(=O)(=O)c3ccc4c(c3)CC(C)N4C(C)=O)CC2)c1 (stereo not drawn)	i	i	i	i	i	0.48	.	.	.	.	.	.
CCCCn1c2ccc(C)cc2c2nnc(SCCN3CCCCC3)nc21	-5.8*	i	i	i	i	-0.76	i	i	i	66%*	45%*	i
Cc1cc(N2CCN(S(=O)(=O)c3ccc(Cl)cc3)CC2)c2ccccc2n1	-5.1*	i	i	i	i	-0.06	-75%*	i	-22%*	72%*	i	i
Cn1c(NCc2ccccc2Cl)nc2ccccc21	i	i	i	i	i	-1.5	.	.	.	.	.	.
C=CCNc1oc(/C=C/c2ccccc2)nc1C#N	i	i	i	i	i	0.69	.	.	.	.	.	.
CCc1cc(=O)oc2cc(OC(=O)c3ccco3)ccc12	i	i	i	i	i	0	.	.	.	.	.	.
CCOC(=O)c1[nH]cnc1C(=O)Nc1cccc(OC)c1	i	i	i	i	i	1	.	.	.	.	.	.
COc1ccc(Oc2c(C(F)(F)F)oc3cc(OCC(=O)O)ccc3c2=O)cc1	-5.2*	i	i	i	i	-0.06	i	i	i	i	i	i
Cc1ccc(S(=O)(=O)N(C)C)cc1NC(=S)N1CCN(Cc2ccc3c(c2)OCO3)CC1	i	i	i	i	i	0.41	.	.	.	.	.	.
Cc1[nH][nH]c(=O)c1N=Nc1ccc(S(N)(=O)=O)cc1	i	i	i	i	i	2.1	.	.	.	.	.	.
COc1ccc(/C=C/C(=O)O)cc1S(=O)(=O)N1CCC(C)CC1	i	i	i	i	i	0.23	.	.	.	.	.	.
CC1CC(C)CN(CCCNC(=O)CN2C(=O)COc3ccc(S(=O)(=O)N4CCOCC4)cc32)C1 (stereo not drawn)	i	i	i	i	i	0.31	.	.	.	.	.	.
Cc1cccc(-n2ccnc2CN2CCN(C3CCCC3)C(CCO)C2)c1 (stereo not drawn)	i	i	i	i	i	-1.5	.	.	.	.	.	.
CCOC(=O)C1=C(C)NC(=S)NC1c1ccsc1 (stereo not drawn)	i	i	i	i	i	-0.35	.	.	.	.	.	.
Cc1ccc(C(=O)CCS(=O)(=O)c2ccc(Br)cc2)cc1	i	i	i	i	i	-1.3	.	.	.	.	.	.
O=C(c1ccccc1)c1ccc(C(=O)N2CCCC(C(F)(F)F)C2)cc1 (stereo not drawn)	i	i	i	i	i	0.93	.	.	.	.	.	.
CC(C)(C)Nc1c2ccccc2nc2ccccc12	-8.9*	i	i	i	i	-4.5*	-202%*	i	-34%*	87%*	53%*	i
CCOC(=O)N1CCN(S(=O)(=O)c2ccc(C(=O)N(CCCN(C)C)c3nc4cc(OC)ccc4s3)cc2)CC1	-5.6*	i	i	i	i	-2.8	i	i	-25%*	81%*	73%*	i
CN(C)CCCN(C(=O)c1ccc(S(=O)(=O)N(C)C)cc1)c1nc2cc3c(cc2s1)OCO3	-5*	i	i	i	i	0.47	i	i	-14%*	55%*	i	i
Cc1cccc(NC(=O)CCNS(=O)(=O)c2ccc(Cl)cc2)c1	-5.1*	i	i	i	i	-0.89	i	i	i	i	i	i
O=C(CSC(=S)N1CCN(c2ccccc2)CC1)Nc1nc(-c2ccccc2)c(-c2ccccc2)o1	i	i	i	i	i	1.8	.	.	.	.	.	.
CC(=O)c1sc2nsc(SCCN3CCCC3)c2c1N	-5.2*	i	i	i	i	-0.16	232%*	i	i	36%*	i	.
Cc1cc(C)n2nc(SCC(=O)NC3CCCC(C)C3C)nc2n1 (stereo not drawn)	i	i	i	i	i	-0.06	.	.	.	.	.	.
